Key:
Assay type in all cases: functional
[1] = test system: CCRF-CEM; assay: Cytotoxicity against human CCRF-CEM cells
[2] = test system: HL-60(TB); assay: Cytotoxicity against human HL-60(TB) cells
Method in brief: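 Tested within the NCI 60-cell-line screen, with GI50 as the read-out. Values are the average of two independent experiments. The lowest concentration tested was 10 nM.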

[3] = test system: K562; assay: Cytotoxicity against human K562 cells
Method in brief: (§1)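 Tested in a 60-cell-line human tumor panel screen; the read-out is growth inhibition, reported as GI50 for each cell line.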

[4] = test system: MOLT-4; assay: Cytotoxicity against human MOLT4 cells; method in brief: as §1
[5] = test system: SR; assay: Cytotoxicity against human SR cells
Method in brief: (§2)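 Cell line run as part of the 60-cell-line screening panel; growth inhibition was reported as a GI50 for each line.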

[6] = Cytotoxicity against human EKVX cells; method in brief: as §1
[7] = test system: NCI-H226; assay: Cytotoxicity against human NCI-H226 cells; method in brief: as §1
[8] = test system: NCI-H23; assay: Cytotoxicity against human NCI-H23 cells; method in brief: as §1
[9] = test system: HCC 2998; assay: Cytotoxicity against human HCC2998 cells; method in brief: as §1
[10] = test system: HT-29; assay: Cytotoxicity against human HT-29 cells; method in brief: as §1
[11] = test system: KM12; assay: Cytotoxicity against human KM12 cells; method in brief: as §1
[12] = test system: SF-268; assay: Cytotoxicity against human SF268 cells; method in brief: as §1
[13] = test system: SF-295; assay: Cytotoxicity against human SF295 cells; method in brief: as §1
[14] = test system: SF-539; assay: Cytotoxicity against human SF539 cells; method in brief: as §1
[15] = test system: SNB-19; assay: Cytotoxicity against human SNB19 cells; method in brief: as §1
[16] = test system: SNB-75; assay: Cytotoxicity against human SNB75 cells; method in brief: as §2
[17] = test system: U-251; assay: Cytotoxicity against human U251 cells; method in brief: as §2
[18] = test system: M14; assay: Cytotoxicity against human M14 cells; method in brief: as §1
[19] = test system: MDA-MB-435; assay: Cytotoxicity against human MDA-MB-435 cells; method in brief: as §1
[20] = test system: NCI-H322M; assay: Cytotoxicity against human NCI-H322M cells; method in brief: as §1
[21] = test system: NCI-H460; assay: Cytotoxicity against human NCI-H460 cells; method in brief: as §1
[22] = test system: SK-MEL-2; assay: Cytotoxicity against human SK-MEL-2 cells; method in brief: as §1
[23] = read-out: pLC50 (the source's name) (converted)

CC1(C)[C@H](O)CC[C@@]2(C)Oc3c(O)cc(/C=C/c4cc(O)c5cc[nH]c5c4)cc3C[C@H]12
GI50 [1]: 0.219 µM
CC50 [1, 23]: > 100 µM
TGI ([1]; read-out: pTGI (converted)): 14.1 µM
GI50 [2]: 0.0437 µM
CC50 [2, 23]: > 100 µM
TGI ([2]; read-out: pTGI (converted)): 4.79 µM
GI50 [3]: 0.263 µM
CC50 [3, 23]: > 100 µM
TGI ([3]; read-out: pTGI (converted)): 47.9 µM
GI50 [4]: 0.0437 µM
CC50 [4, 23]: > 100 µM
TGI ([4]; read-out: pTGI (converted)): 0.617 µM
GI50 [5]: 0.123 µM
CC50 [5, 23]: > 100 µM
TGI ([5]; read-out: pTGI (converted)): 21.4 µM
GI50 [6]: 0.794 µM
CC50 [6, 23]: > 100 µM
TGI ([6]; read-out: pTGI (converted)): 16.2 µM
GI50 [7]: 19.5 µM
CC50 [7, 23]: > 100 µM
TGI ([7]; read-out: pTGI (converted)): 75.9 µM
GI50 [8]: 1.32 µM
CC50 [8, 23]: 41.7 µM
TGI ([8]; read-out: pTGI (converted)): 7.59 µM
GI50 [9]: 3.16 µM
CC50 [9, 23]: 39.8 µM
TGI ([9]; read-out: pTGI (converted)): 14.1 µM
GI50 [10]: 1.17 µM
CC50 [10, 23]: 45.7 µM
TGI ([10]; read-out: pTGI (converted)): 4.17 µM
GI50 [11]: 0.447 µM
CC50 [11, 23]: 7.76 µM
TGI ([11]; read-out: pTGI (converted)): 1.95 µM
GI50 [12]: 0.589 µM
CC50 [12, 23]: 79.4 µM
TGI ([12]; read-out: pTGI (converted)): 26.3 µM
GI50 ([13]; read-out: GI50): 0.089 µM
GI50 ([13]; read-out: pGI50 (converted)): 0.0891 µM
CC50 [13, 23]: 3.16 µM
TGI ([13]; read-out: pTGI (converted)): 0.427 µM
GI50 [14]: 0.0204 µM
CC50 [14, 23]: 6.17 µM
TGI ([14]; read-out: pTGI (converted)): 0.724 µM
GI50 [15]: 1.12 µM
CC50 [15, 23]: > 100 µM
TGI ([15]; read-out: pTGI (converted)): 26.9 µM
GI50 [16]: 0.01 µM
CC50 [16, 23]: 56.2 µM
TGI ([16]; read-out: pTGI (converted)): 0.851 µM
GI50 [17]: 0.0891 µM
CC50 [17, 23]: > 100 µM
TGI ([17]; read-out: pTGI (converted)): 20 µM
GI50 [18]: 0.138 µM
CC50 [18, 23]: 8.32 µM
TGI ([18]; read-out: pTGI (converted)): 0.646 µM
GI50 [19]: 0.661 µM
CC50 [19, 23]: 51.3 µM
TGI ([19]; read-out: pTGI (converted)): 9.55 µM
GI50 [20]: 7.08 µM
CC50 [20, 23]: 95.5 µM
TGI ([20]; read-out: pTGI (converted)): 33.9 µM
GI50 [21]: 0.55 µM
CC50 [21, 23]: 6.31 µM
TGI ([21]; read-out: pTGI (converted)): 2.14 µM
GI50 [22]: 0.759 µM

From ChEMBL document CHEMBL3232844, “Synthesis and structure activity relationships of schweinfurthin indoles” (2014)
